Screening data deposited in PubChem by Sanford-Burnham Center for Chemical Genomics.
SENP7 inh: SENP7 protease inhibition. 1.5% of 330,000 active. Q9BQF6. inhibition, % at 5 µM. recombinant SENP7, Z-RLRGG-aminoluciferin luminescence, 40 min;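 active = inhibition above about 50% at the single test dose, limit read from the data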;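 also: plate controls were DMSO with enzyme for no effect and no enzyme buffer wells for full effect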
Target sequence (Q9BQF6 706-1050 limits assumed): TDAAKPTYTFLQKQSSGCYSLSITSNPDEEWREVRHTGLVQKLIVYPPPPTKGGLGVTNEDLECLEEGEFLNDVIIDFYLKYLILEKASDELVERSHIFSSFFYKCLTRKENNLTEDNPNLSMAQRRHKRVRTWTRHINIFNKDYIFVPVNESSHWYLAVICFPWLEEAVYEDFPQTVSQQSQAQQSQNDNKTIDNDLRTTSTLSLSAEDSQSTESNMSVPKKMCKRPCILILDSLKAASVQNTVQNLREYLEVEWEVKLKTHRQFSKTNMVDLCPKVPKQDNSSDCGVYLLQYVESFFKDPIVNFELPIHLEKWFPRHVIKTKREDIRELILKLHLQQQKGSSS
SENP8 block-1: blocks human SENP8 cleavage of Nedd8 substrate; Q96LD8; recombinant SENP8, Nedd8 substrate fluorescence; inhibition, % at 20 µM; 0.64% of 360,000 active; AID 602440; in the data active = inhibition mostly above about 40%, no sharp cut-off; inactive = mostly below about 27%
SENP8 block-2: SENP8 protease inhibition | Q96LD8 | purified SENP8, Z-RLRGG-aminoluciferin cleavage, luminescence | inhibition, % at 10 µM | 1.2% of 330,000 active; in the data active = inhibition above about 50%
SENP1 FRET inh: SENP1 (human) catalytic domain inhibition. recombinant SENP1 catalytic domain, CyPet-SUMO1-YPet FRET cleavage. inhibition, % at 10 µM. 0.21% of 360,000 active;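 active = inhibition at least 30% at 10 µM, raw YFP signal under a set limit, fluorescence ratio 0.5 to 1.5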;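 also: 0% = enzyme with DMSO and 100% = no enzyme wells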
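Test system: human SENP1 catalytic domain; medium: Tris pH 8 buffer plus EDTA, NaCl, BME, BSA, NP40, catalase; incubation: 50 min reaction at room temperature; technique: FRET, CFP and YFP emission; controls: no-enzyme low control and enzyme-plus-DMSO high control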
SENP6 block: SENP6 protease inhibition | Recombinant SENP6 catalytic domain, aminoluciferin luminescence | inhibition, % at 10 µM | AID 2599 | 1.8% of 330,000 active | Q9GZR1;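 active = inhibition above about 50% at the single tested dose, limit read from the data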;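 also: plate controls were DMSO wells with enzyme for no effect and DMSO wells lacking enzyme for full effect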
SENP8 conf: human SENP8 inhibition, confirmed; shares compounds with SENP7 inh; Recombinant SENP8, Z-RLRGG-aminoluciferin luminescence, 60 min; inhibition, % at 12.5 µM; 40% of 6,200 active; AID 488912;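 active = mean inhibition across replicates above about 50%, limit read from the data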
SENP6 confirm: human SENP6 inhibition, confirmed. inhibition, % at 12.5 µM. recombinant SENP6, Z-RLRGG-aminoluciferin luminescence. shares compounds with SENP7 inh. 58% of 6,200 active
SENP7 conf: human SENP7 inhibition, confirmed; shares compounds with SENP7 inh; recombinant SENP7, Z-RLRGG-aminoluciferin luminescence, 40 min; inhibition, % at 12.5 µM; 69% of 6,200 active; AID 488917
Casp3 SENP sel: selectivity test for SENP inhibitors: human caspase-3 inhibition. shares compounds with SENP7 inh. purified caspase-3, Z-DEVD-aminoluciferin luminescence, 60 min. inhibition, % at 12.5 µM. 60% of 6,200 active. AID 488918;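 active = mean inhibition above about 50%, limit read from the data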;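 also: plate controls were enzyme with DMSO for no effect and wells without caspase-3 for full effect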
Target sequence (P42574 28-227 limits assumed): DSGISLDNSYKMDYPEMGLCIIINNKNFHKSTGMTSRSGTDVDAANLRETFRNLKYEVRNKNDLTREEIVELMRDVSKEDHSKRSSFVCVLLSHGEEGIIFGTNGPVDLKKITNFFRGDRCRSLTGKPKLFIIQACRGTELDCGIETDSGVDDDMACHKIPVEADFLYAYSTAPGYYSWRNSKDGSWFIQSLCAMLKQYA
SENP luc ctr: interferes with luciferase luminescence in SENP counter-screen; shares compounds with SENP7 inh; Pre-incubated SENP8/Z-RLRGG-aminoluciferin, luciferase luminescence interference; inhibition, % at 12.5 µM; 39% of 6,200 active;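 active = mean inhibition above about 50% when retested at one dose, limit read from the data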;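 also: plate controls were DMSO wells with completed reaction for no effect and substrate without enzyme for full effect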
Active calls of the source: *; . = no result shown. Most compounds without a hit are left out; they make up all but 2.5% or so of the library.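 The calls were made as follows, unless noted: active = mean inhibition above about 50% in the one-dose retest (limit read from the data); inactive = the rest.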

SMILES	SENP7 inh	SENP8 block-1	SENP8 block-2	SENP1 FRET inh	SENP6 block	SENP8 conf	SENP6 confirm	SENP7 conf	Casp3 SENP sel	SENP luc ctr
O=C(/C=C/Nc1ccc([N+](=O)[O-])cc1)c1ccc(Br)cc1	8	-239	-4	-29	-7	.	.	.	.	.
COc1ccc(Cl)cc1NC(=S)NNC(=O)c1cccs1	81*	-36	66*	0	86*	-2	0	14	-2	27
Cc1ccc(S(=O)(=O)N/N=C\c2ccc3c(c2)OCO3)c(C)c1	-1	9	3	2	14	.	.	.	.	.
CN(C)c1ccc(/C=N/NC(=O)c2ccccn2)cc1	91*	-121	76*	12	80*	10	85*	98*	95*	66*
Cc1cccc2c1cnn2C(=O)Nc1cc(F)ccc1F	5	22	43	0	61*	30	37	7	43	12
COc1cccc(-c2nnc(-c3ccc(C)o3)o2)c1	56*	-299	39	1	18	62*	64*	89*	82*	74*
Nc1c(-c2ccccc2)cnn1-c1ccc(C(=O)O)cc1	53*	5	27	1	-1	45	41	76*	66*	60*
CC(C)c1ccc2oc3nc(N)c(C(=O)O)cc3c(=O)c2c1	101*	.	96*	.	97*	98*	99*	102*	97*	91*
COC(=O)c1cnc(Oc2ccc(NC(=O)NC(=O)c3ccccc3Cl)cc2)cc1C(F)(F)F	14	16	-9	1	-9	.	.	.	.	.
Cn1c(=O)oc2cc(S(=O)(=O)Nc3ccc(C(=O)O)cc3)ccc21	.	12	.	5	.	.	.	.	.	.
O=Nc1c(O)n(Cc2cccc(C(F)(F)F)c2)c2ccccc12	4	2	-10	3	-9	.	.	.	.	.
Cc1ccc(-c2cc(C(=O)N3CCOCC3)no2)cc1	58*	10	45	1	61*	53*	50	82*	81*	55*
CCOc1cccc(C(=O)Nc2ccc3oc(Cc4ccc(Cl)cc4)nc3c2)c1	10	4	-3	2	-8	.	.	.	.	.
O=C(Nc1ccccc1)c1ccc(NC(=O)C2CC2)cc1	62*	2	33	2	58*	-28	2	67*	64*	-9
O=C(N/N=C/c1cc2ccccc2[nH]1)c1ccccc1Cl	2	8	-3	1	4	.	.	.	.	.
O=c1cc(-c2ccc(O)c(O)c2)oc2cc(O)cc(O)c12	-7	32	13	25	6	.	.	.	.	.
Cc1ccc(NC(=O)c2ccc3c(c2)OCCO3)nc1	54*	4	26	1	56*	48	46	81*	81*	60*
O=C1NC[C@H](CCCCN2CCN(CCc3ccc(O)cc3)C(=O)C2=O)N(CCC2CCCCC2)C1=O	.	12	.	-2	.	.	.	.	.	.
Cc1nc2c(sc3nc(N4CCOCC4)c4c(c32)CC(C)(C)OC4)c(-c2ccc(Cl)cc2)c1C(=O)O	10	-406	6	-36	-8	.	.	.	.	.
COc1ccc(C(=O)NC(CC(=O)O)c2cc([N+](=O)[O-])ccc2Cl)c(SC)c1 (stereo not given)	-6	7	2	1	-20	.	.	.	.	.
Cc1cc(C)n(-c2ccc(C(=O)N3CCN(S(=O)(=O)c4ccc(Cl)cc4)CC3)cc2)n1	-3	4	-12	0	-18	.	.	.	.	.
CC(=O)c1sc(NC(=O)c2oc3ccc(F)cc3c2C)nc1C	80*	-469	57*	-12	45	37	39	17	50*	16
O=C(NCCO)c1ccc2c3n(nc2c1)-c1ccccc1CO3	9	-202	24	-1	21	.	.	.	.	.
Clc1ccccc1-c1nnc(-c2ccc3c(c2)OCO3)o1	90*	-399	89*	4	92*	64*	94*	95*	79*	59*
O=C(CCC1CCCC1)NNC(=O)c1ccccc1O	-11	-249	12	2	-12	.	.	.	.	.
SMILES	SENP7 inh	SENP8 block-1	SENP8 block-2	SENP1 FRET inh	SENP6 block	SENP8 conf	SENP6 confirm	SENP7 conf	Casp3 SENP sel	SENP luc ctr
O=C(/C=C/Nc1ccc(F)c(F)c1)c1cccs1	83*	-212	86*	-100	90*	68*	89*	99*	83*	38
CCOC(=O)Cn1c(=O)c2c(nc(Br)n2Cc2ccc(Cl)cc2)n(C)c1=O	5	.	1	.	5	.	.	.	.	.
Cc1nn(-c2ccc(F)cc2)c2sc(C(=O)O)cc12	98*	8	0	3	-10	4	2	6	-3	-13
CN(CCc1ccccc1)C(=O)CC1C(=O)NCCN1Cc1ccccn1 (stereo not given)	.	-26	.	-16	.	.	.	.	.	.
CCOC(=O)CNC(=O)CSc1nnc(Cn2cnc3ccccc32)n1C	6	7	-3	2	5	.	.	.	.	.
CC1(C(=O)Nc2nnc(C(C)(C)C)s2)Cc2ccccc2C(=O)O1 (stereo not given)	101*	12	1	1	-14	-1	-2	-3	-2	0
O=C(Nc1ccc2c(c1)OCO2)c1cccc(Cl)c1	92*	10	81*	1	92*	-6	87*	98*	90*	74*
Cc1ccc2oc(-c3cccc(NC(=S)NC(=O)/C=C/c4ccco4)c3)nc2c1	18	-17	56*	2	57*	-24	-8	4	16	11
CN(CC(=O)Nc1ccc(Cl)c(C(F)(F)F)c1)C(=O)CCCNC(=O)c1ccc(Cl)cc1	1	8	10	1	-5	.	.	.	.	.
Cc1c(Br)c([N+](=O)[O-])nn1CC(=O)NCc1cccnc1	0	14	9	1	2	.	.	.	.	.
COc1ccc(Cl)cc1N=Cc1c(O)cc(C)oc1=O	3	-43	2	-3	-17	.	.	.	.	.
O=Nc1c(-c2c(O)[nH]c3cc(Br)ccc23)[nH]c2ccccc12	53*	20	8	2	54*	17	36	79*	22	4
COc1cccc(NC(=O)c2cccc(C(=O)Nc3cccc(OC)c3)c2)c1	5	5	4	2	16	.	.	.	.	.
Cn1sc(NC(=O)c2ccccc2Cl)nc1=O	9	27	-8	-3	12	.	.	.	.	.
O=C(O)c1ccc(N=NN2CCCCC2)cc1	45	6	50	-1	68*	54*	47	85*	57*	66*
COc1cc2sc3ccc(-c4ccc(N(C)C)nc4)cc3c(=O)c2cc1OC	56*	.	74*	.	79*	12	14	-4	14	-1
